Measured values taken from ChEMBL document CHEMBL3352472, “Discovery of 4-aryl-7-hydroxyindoline-based P2Y1 antagonists as novel antiplatelet agents” (J Med Chem, 2014).
Converted amounts (≈) assume the structure as drawn. The source made the active and inactive calls. The calls are words filed in the database; no cut-off is given here.

What was measured:
Oryctolagus cuniculus [1] = assay: Antithrombotic activity in rabbit model of electrically-induced carotid artery thrombosis assessed as reduction in thrombus formation dosed 30 mins before electrical stimulation; type: functional, organism-based
Oryctolagus cuniculus [2] = assay: Induction of bleeding time in rabbit model of electrically-induced carotid artery thrombosis at 80% antithrombotic dose administered 30 mins before electrical stimulation (reference value: 1 +/- 0.05); type: organism-based; details: in vivo, 0.5 h
P2Y purinoceptor 1 [3] = target: T1, P2Y purinoceptor 1 (Homo sapiens, UniProt P47900); assay: Antagonist activity at P2Y1 receptor in platelet-enriched human plasma assessed as 10 uM ADP-induced platelet aggregation at 40 uM preincubated for 1 min followed by ADP induction measured at 5 mins by aggregometric analysis; type: cell-free
[4] = Metabolic stability in human liver microsomes assessed as compound remaining at 0.5 uM after 10 mins; type: ADME; details: read-out: Stability
Outline: (§1)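 Compound at 0.5 μM incubated 10 min with 1 mg/mL human, rat or mouse liver microsomes; percentage of parent remaining reported.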

[5] = Metabolic stability in rat liver microsomes assessed as compound remaining at 0.5 uM after 10 mins; type: ADME; details: read-out: Stability; outline: as §1
[6] = Metabolic stability in mouse liver microsomes assessed as compound remaining at 0.5 uM after 10 mins; type: ADME; details: read-out: Stability; outline: as §1
hERG (KCNH2) = hERG (KCNH2) (Homo sapiens, UniProt Q12809); assay: Inhibition of human ERG at 1 uM by patch clamp assay
P2Y purinoceptor 2 = P2Y purinoceptor 2 (Homo sapiens, UniProt P41231); assay: Antagonist activity at P2Y2 receptor (unknown origin)
P2Y purinoceptor 12 = P2Y purinoceptor 12 (Homo sapiens, UniProt Q9H244); assay: Antagonist activity at P2Y12 receptor (unknown origin)
[7] = Aqueous solubility of the compound at pH 3 using compound in amorphous solid form; type: physicochemical; details: buffer
Oryctolagus cuniculus [8] = assay: Induction of bleeding time in rabbit model of electrically-induced carotid artery thrombosis administered 30 mins before electrical stimulation; type: organism-based; details: in vivo, 0.5 h
Outline: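 Rabbits received an iv bolus plus continuous infusion (0.003 + 0.01 up to 0.3 + 1 mg/kg + mg·kg−1·h−1), started 30 min before carotid electrical stimulation and maintained throughout. Vehicle was 10% DMAc/2.5% PVP-K12/1% Pluronic F-108/D5W. Bleeding time was recorded up to 20 min after cuticle incision and expressed as fold of vehicle; mean ± SEM, n = 5–8 per group.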

P2Y purinoceptor 1 [9] = target: T1, P2Y purinoceptor 1; assay: Antagonist activity at P2Y1 receptor in washed human platelets assessed as 1 uM 2-methylthio-ADP-induced calcium flux by FLIPR assay; type: functional
[10] = Clearance in rat at 0.5 mg/kg by cassette dosing method; type: ADME, organism-based; parameters: dose 0.5 mg/kg; details: in vivo
[11] = Volume of distribution at steady state in rat at 0.5 mg/kg by cassette dosing method; type: ADME, organism-based; parameters: dose 0.5 mg/kg; details: in vivo, read-out: Vdss
[12] = Oral bioavailability in rat at 0.5 mg/kg by cassette dosing method; type: ADME, organism-based; details: in vivo
[13] = Antagonist activity at P2Y1 receptor in platelet-enriched rabbit plasma assessed as 10 uM ADP-induced platelet aggregation preincubated for 1 min followed by ADP induction measured at 5 mins by aggregometric analysis; type: cell-free; details: Oryctolagus cuniculus
Oryctolagus cuniculus [14] = assay: Induction of bleeding time in rabbit model of electrically-induced carotid artery thrombosis at 0.1 mg/kg, iv + 0.033 mg/kg/hr, iv dosed 30 mins before electrical stimulation (reference value: 1 +/- 0.05); type: organism-based; details: in vivo, 0.5 h
Oryctolagus cuniculus [15] = assay: Induction of bleeding time in rabbit model of electrically-induced carotid artery thrombosis at 0.3 mg/kg, iv + 1 mg/kg/hr, iv dosed 30 mins before electrical stimulation (reference value: 1 +/- 0.05); type: organism-based; details: in vivo, 0.5 h
Oryctolagus cuniculus [16] = assay: Induction of bleeding time in rabbit model of electrically-induced carotid artery thrombosis at 90% antithrombotic dose administered 30 mins before electrical stimulation (reference value: 1 +/- 0.05); type: organism-based; details: in vivo, 0.5 h
[17] = Aqueous solubility of the compound; type: physicochemical; details: buffer
Outline: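 Amorphous solid; solubility measured at pH 3.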

[18] = Clearance in rat at 0.5 mg/kg, iv by discrete dosing method; type: ADME, organism-based; parameters: dose 0.5 mg/kg, route intravenous; details: in vivo
Outline: (§2)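 Discrete rat PK; 0.5 mg/kg iv given in solution in DMAc/cremophor/EtOH/water (10/10/10/70).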

[19] = Volume of distribution in rat at 0.5 mg/kg, iv by discrete dosing method; type: ADME, organism-based; parameters: dose 0.5 mg/kg, route intravenous; details: in vivo; outline: as §2
[20] = Half life in rat at 0.5 mg/kg, iv by discrete dosing method; type: ADME, organism-based; parameters: dose 0.5 mg/kg, route intravenous; details: in vivo; outline: as §2
[21] = Oral bioavailability in rat at 15 mg/kg by discrete dosing method; type: ADME, organism-based; details: in vivo
Outline: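 Discrete rat PK; 15 mg/kg oral and 0.5 mg/kg iv, both in solution in DMAc/cremophor/EtOH/water (10/10/10/70).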

Oryctolagus cuniculus [22] = assay: Antithrombotic activity in rabbit model of electrically-induced carotid artery thrombosis assessed as reduction in thrombus formation at 0.003 mg/kg, iv + 0.01 mg/kg/hr, iv dosed 30 mins before electrical stimulation (reference value: 3 +/- 2%); type: functional
Oryctolagus cuniculus [23] = assay: Antithrombotic activity in rabbit model of electrically-induced carotid artery thrombosis assessed as reduction in thrombus formation at 0.01 mg/kg, iv + 0.033 mg/kg/hr, iv dosed 30 mins before electrical stimulation (reference value: 3 +/- 2%); type: functional
Oryctolagus cuniculus [24] = assay: Antithrombotic activity in rabbit model of electrically-induced carotid artery thrombosis assessed as reduction in thrombus formation at 0.03 mg/kg, iv + 0.1 mg/kg/hr, iv dosed 30 mins before electrical stimulation (reference value: 3 +/- 2%); type: functional
Oryctolagus cuniculus [25] = assay: Antithrombotic activity in rabbit model of electrically-induced carotid artery thrombosis assessed as reduction in thrombus formation at 0.1 mg/kg, iv + 0.033 mg/kg/hr, iv dosed 30 mins before electrical stimulation (reference value: 3 +/- 2%); type: functional
Oryctolagus cuniculus [26] = assay: Antithrombotic activity in rabbit model of electrically-induced carotid artery thrombosis assessed as reduction in thrombus formation at 0.3 mg/kg, iv + 1 mg/kg/hr, iv dosed 30 mins before electrical stimulation (reference value: 3 +/- 2%); type: functional
Oryctolagus cuniculus [27] = assay: Induction of bleeding time in rabbit model of electrically-induced carotid artery thrombosis at 0.003 mg/kg, iv + 0.01 mg/kg/hr, iv dosed 30 mins before electrical stimulation (reference value: 1 +/- 0.05); type: organism-based; details: in vivo, 0.5 h
Oryctolagus cuniculus [28] = assay: Induction of bleeding time in rabbit model of electrically-induced carotid artery thrombosis at 0.01 mg/kg, iv + 0.033 mg/kg/hr, iv dosed 30 mins before electrical stimulation (reference value: 1 +/- 0.05); type: organism-based; details: in vivo, 0.5 h
Oryctolagus cuniculus [29] = assay: Induction of bleeding time in rabbit model of electrically-induced carotid artery thrombosis at 0.03 mg/kg, iv + 0.1 mg/kg/hr, iv dosed 30 mins before electrical stimulation (reference value: 1 +/- 0.05); type: organism-based; details: in vivo, 0.5 h

T1 sequence (P47900 whole entry): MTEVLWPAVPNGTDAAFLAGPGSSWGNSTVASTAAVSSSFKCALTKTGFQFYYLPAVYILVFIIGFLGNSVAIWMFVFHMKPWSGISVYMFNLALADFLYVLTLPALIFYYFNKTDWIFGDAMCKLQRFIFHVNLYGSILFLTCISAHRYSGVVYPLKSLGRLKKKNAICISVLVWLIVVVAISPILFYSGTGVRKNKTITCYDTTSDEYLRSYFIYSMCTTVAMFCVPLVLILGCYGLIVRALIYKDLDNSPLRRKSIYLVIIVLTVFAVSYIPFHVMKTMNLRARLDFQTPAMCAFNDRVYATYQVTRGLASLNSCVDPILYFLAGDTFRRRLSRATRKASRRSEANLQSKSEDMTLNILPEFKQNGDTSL
hERG (KCNH2), sequence (Q12809 whole entry): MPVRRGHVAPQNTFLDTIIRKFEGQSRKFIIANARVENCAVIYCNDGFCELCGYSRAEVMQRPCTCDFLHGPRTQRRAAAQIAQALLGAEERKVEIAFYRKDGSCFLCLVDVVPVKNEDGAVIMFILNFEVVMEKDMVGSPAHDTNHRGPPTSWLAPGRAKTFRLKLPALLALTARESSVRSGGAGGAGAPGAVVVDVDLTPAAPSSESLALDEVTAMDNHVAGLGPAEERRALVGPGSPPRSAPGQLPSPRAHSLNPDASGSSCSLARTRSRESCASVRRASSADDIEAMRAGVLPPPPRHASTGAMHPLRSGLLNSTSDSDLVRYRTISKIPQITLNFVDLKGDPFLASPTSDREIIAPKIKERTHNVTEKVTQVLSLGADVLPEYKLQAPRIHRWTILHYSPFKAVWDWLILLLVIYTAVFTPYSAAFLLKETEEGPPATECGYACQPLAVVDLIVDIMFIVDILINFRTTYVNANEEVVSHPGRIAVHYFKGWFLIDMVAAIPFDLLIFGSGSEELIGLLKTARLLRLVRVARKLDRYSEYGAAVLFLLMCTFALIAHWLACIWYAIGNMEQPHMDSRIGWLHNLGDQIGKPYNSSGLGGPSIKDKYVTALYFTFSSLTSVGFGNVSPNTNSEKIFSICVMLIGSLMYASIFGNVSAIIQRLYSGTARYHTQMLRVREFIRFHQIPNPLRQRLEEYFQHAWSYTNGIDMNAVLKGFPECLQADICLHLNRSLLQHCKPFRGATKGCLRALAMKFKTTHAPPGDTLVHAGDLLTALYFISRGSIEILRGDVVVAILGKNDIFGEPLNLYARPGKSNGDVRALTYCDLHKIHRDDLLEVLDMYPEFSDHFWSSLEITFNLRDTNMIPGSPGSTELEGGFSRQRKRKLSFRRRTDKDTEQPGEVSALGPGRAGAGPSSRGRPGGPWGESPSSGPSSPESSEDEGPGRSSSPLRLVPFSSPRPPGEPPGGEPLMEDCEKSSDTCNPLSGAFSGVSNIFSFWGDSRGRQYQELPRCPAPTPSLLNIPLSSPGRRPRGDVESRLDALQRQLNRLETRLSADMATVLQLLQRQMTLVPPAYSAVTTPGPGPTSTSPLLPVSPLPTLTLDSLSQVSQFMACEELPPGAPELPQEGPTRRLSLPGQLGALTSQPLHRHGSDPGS
P2Y purinoceptor 12, sequence (Q9H244 whole entry): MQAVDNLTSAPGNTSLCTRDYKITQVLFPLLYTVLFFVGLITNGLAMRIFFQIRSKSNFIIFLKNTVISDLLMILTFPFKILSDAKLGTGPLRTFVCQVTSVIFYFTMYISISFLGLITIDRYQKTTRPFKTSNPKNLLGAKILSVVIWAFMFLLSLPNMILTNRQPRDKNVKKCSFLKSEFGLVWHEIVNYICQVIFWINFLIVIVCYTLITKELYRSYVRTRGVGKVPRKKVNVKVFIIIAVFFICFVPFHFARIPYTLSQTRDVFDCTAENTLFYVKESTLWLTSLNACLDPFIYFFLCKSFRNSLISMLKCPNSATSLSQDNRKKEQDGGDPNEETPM
P2Y purinoceptor 2, sequence (P41231 whole entry): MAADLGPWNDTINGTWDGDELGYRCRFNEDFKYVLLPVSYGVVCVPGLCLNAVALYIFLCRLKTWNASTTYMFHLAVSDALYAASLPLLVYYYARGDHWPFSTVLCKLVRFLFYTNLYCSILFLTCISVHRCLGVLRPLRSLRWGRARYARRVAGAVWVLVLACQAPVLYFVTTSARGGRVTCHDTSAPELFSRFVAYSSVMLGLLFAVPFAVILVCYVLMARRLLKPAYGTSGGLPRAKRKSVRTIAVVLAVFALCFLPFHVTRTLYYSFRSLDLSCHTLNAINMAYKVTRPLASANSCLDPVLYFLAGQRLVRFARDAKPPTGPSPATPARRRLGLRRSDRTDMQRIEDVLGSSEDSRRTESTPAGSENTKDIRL

SMILES | inhibition (Oryctolagus cuniculus [1]) | fold change (FC) (Oryctolagus cuniculus [2]) | remaining at 10 min, 0.5 µM [4] [%] | remaining at 10 min, 0.5 µM [5] [%] | remaining at 10 min, 0.5 µM [6] [%] | inhibition at 1 µM (hERG (KCNH2)) [%] | IC50 (P2Y purinoceptor 1 [9]) [nM] | clearance [10] [mL/min/kg] | Vd [11] [L/kg] | IC50 [13] [nM] | also measured
CC(=O)Oc1cc2c(s1)CCN(C(C(=O)C1CC1)c1ccccc1F)C2 (configuration not stated) | Active | 6 | – | – | – | – | – | – | – | – | –
CNC(=O)C1(C)CN(c2ccccc2NC(=O)Nc2nc3ccc(F)cc3s2)c2c(O)ccc(Cl)c21 (configuration not stated) | – | – | 16 | 5 | 16 | – | – | – | – | – | inhibition (P2Y purinoceptor 1 [3]): 46%
CC(C)(C)CN1CCC2(CC1)CN(c1ccccc1NC(=O)Nc1nc3ccc(Cl)nc3s1)c1c(O)cc(F)c(-c3ccc(F)cc3)c12 | Active | – | 100 | 93 | 100 | 96 | 0.12 | 4 | 2.1 | 590 | IC50 (P2Y purinoceptor 2): > 10000 nM; IC50 (P2Y purinoceptor 12): > 10000 nM; solubility [7]: 3 µg/mL (≈ 4.35 µM); Activity (Oryctolagus cuniculus [8]): Non-toxic; bioavailability [12]: 30%
COC(=O)[C@H](c1ccccc1Cl)N1CCc2sccc2C1 [CLOPIDOGREL] | Active | 6 | – | – | – | – | – | – | – | – | –
CC1(C)CN(c2ccccc2NC(=O)Nc2ccc(OC(F)(F)F)cc2)c2c(O)cc(F)c(-c3ccc(Cl)cc3)c21 | – | – | 83 | 90 | 79 | – | 1.06 | – | – | 87 | fold change (FC) (Oryctolagus cuniculus [14]): 3.7; fold change (FC) (Oryctolagus cuniculus [15]): 4.7; fold change (FC) (Oryctolagus cuniculus [16]): 4.7; solubility [17]: < 1 µg/mL; clearance [18]: 1.3 mL/min/kg; Vd [19]: 0.4 L/kg; half-life [20]: 12 h; bioavailability [21]: 10%; inhibition (INH) (Oryctolagus cuniculus [22]): 22%; inhibition (INH) (Oryctolagus cuniculus [23]): 46%; inhibition (INH) (Oryctolagus cuniculus [24]): 50%; inhibition (INH) (Oryctolagus cuniculus [25]): 72%; inhibition (INH) (Oryctolagus cuniculus [26]): 95%; fold change (FC) (Oryctolagus cuniculus [27]): 1.1; fold change (FC) (Oryctolagus cuniculus [28]): 1.4; fold change (FC) (Oryctolagus cuniculus [29]): 2.7
CC(C)(C)CN1CCC2(CC1)CN(c1ccccc1NC(=O)Nc1nc3ccc(Cl)nc3s1)c1c(O)ccc(Cl)c12 | – | – | – | – | 84 | 57 | – | 10.4 | 5.4 | – | –
